# The array DNA melting data of Ke et al. (doi:10.1101/2024.01.08.574731)
# How the values were obtained:
# [1] = melting temperature; fluorescence melt of hairpins on a sequencing array, two-state fit, raised by 9.35 °C to match UV melts; conditions: sodium 0.088 M
# In short: (§1)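 Cy3 signals were normalised both to pre-quench Cy3 and to control constructs. They came from library hairpins carrying annealed Cy3 and quencher oligos on a sequenced MiSeq flow cell, imaged in 50 mM Na-HEPES pH 8.0, 25 mM NaCl, in 2.5 °C steps up to 60 °C. Bootstrapped two-state fits gave melting temperature and folding enthalpy, and four replicates were combined by inverse variance. Fitted temperatures were then raised by 9.35 °C to match UV melts.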
# [2] = folding enthalpy; higher = less favourable; fluorescence melt of hairpins on a sequencing array, two-state fit; conditions: sodium 0.088 M
# In short: as §1
sequence,measurement,setting,value
GGGCACGAAAGTGAACCC ((((((....)))..))),Tm,[1],51.7 °C
same,folding enthalpy,[2],-16.6 kcal/mol
GCACCTGGAAACAGATGC (((.(((....))).))),Tm,[1],44 °C
same,folding enthalpy,[2],-28.4 kcal/mol
GTCAGGACGAAAGTCGAC (((..(((....)))))),Tm,[1],41.3 °C
same,folding enthalpy,[2],-18.7 kcal/mol
GTCCGGACGAAAGTCGAC (((..(((....)))))),Tm,[1],35.5 °C
same,folding enthalpy,[2],-14 kcal/mol
GATCAATTGCTTGATC ((((((....)))))),Tm,[1],43.5 °C
same,folding enthalpy,[2],-33.7 kcal/mol
GATCTGGCATCAGATC ((((((....)))))),Tm,[1],54.6 °C
same,folding enthalpy,[2],-46.2 kcal/mol
GTCGGAGGAAACTCTGGC (.(.(((....))).).),Tm,[1],37.2 °C
same,folding enthalpy,[2],-28.2 kcal/mol
GAGGGTCCGAAAGGACTC (((..(((....)))))),Tm,[1],41.3 °C
same,folding enthalpy,[2],-9.51 kcal/mol
GGACACCCGAAAGGGTCC (((..(((....)))))),Tm,[1],40.9 °C
same,folding enthalpy,[2],-11.5 kcal/mol
AATCCGAAAGGATT (((((....))))),Tm,[1],52 °C
same,folding enthalpy,[2],-17.8 kcal/mol
GTTTTGGGAAACCAAAAC (((((((....))))))),Tm,[1],57.5 °C
same,folding enthalpy,[2],-43.5 kcal/mol
GGCTGCGAAAGCACTGCC ((((((....)))..))),Tm,[1],50.9 °C
same,folding enthalpy,[2],-20.5 kcal/mol
GAAACACCGAAAGGTTTC (((..(((....)))))),Tm,[1],31.9 °C
same,folding enthalpy,[2],-17.4 kcal/mol
GATCGGAATACCGATC ((((((....)))))),Tm,[1],56.6 °C
same,folding enthalpy,[2],-33.1 kcal/mol
GAGGGACGAAAGTCGCTC (((.(((....))).))),Tm,[1],65.6 °C
same,folding enthalpy,[2],-34.3 kcal/mol
GTGTCACGAAAGTGCCAC (((.(((....))).))),Tm,[1],52.2 °C
same,folding enthalpy,[2],-51.5 kcal/mol
GATACAGAAATGTATC ((((((....)))))),Tm,[1],44.8 °C
same,folding enthalpy,[2],-30.3 kcal/mol
GATAGACGAAAGTCGATC (((.(((....))).))),Tm,[1],51.2 °C
same,folding enthalpy,[2],-25.9 kcal/mol
GGAGTCGGAAACAACTCC (((((.(....).))))),Tm,[1],41.5 °C
same,folding enthalpy,[2],-32.6 kcal/mol
GTTTACGAAAGTACAAC ((((((....))).))),Tm,[1],30.4 °C
same,folding enthalpy,[2],-11.9 kcal/mol
CGAGGCGGAAACGCATCG (((.(((....))).))),Tm,[1],64.2 °C
same,folding enthalpy,[2],-37 kcal/mol
GCATTGCGAAAGCGAGGC ((.(.((....)).).)),Tm,[1],59.1 °C
same,folding enthalpy,[2],-21 kcal/mol
GGTAAGGGAAACCTTGCC ((.((((....)))).)),Tm,[1],48.3 °C
same,folding enthalpy,[2],-29.6 kcal/mol
GTCGTGGGAAACCATGAC (((.(((....))).))),Tm,[1],52.5 °C
same,folding enthalpy,[2],-45.9 kcal/mol
GGTGTCGGAAACGACATC (.(((((....))))).),Tm,[1],54 °C
same,folding enthalpy,[2],-26.8 kcal/mol
GTACGTGAAAACGTAC ((((((....)))))),Tm,[1],59.5 °C
same,folding enthalpy,[2],-37 kcal/mol
GGGTTCGGAAACAAACCC (((((.(....).))))),Tm,[1],43 °C
same,folding enthalpy,[2],-29.8 kcal/mol
GGGTCCGAAAGGAATCCC ((((((....)))..))),Tm,[1],46.7 °C
same,folding enthalpy,[2],-22.1 kcal/mol
GGTGATGGAAACATCGCC ((.((((....)))).)),Tm,[1],55.6 °C
same,folding enthalpy,[2],-45.2 kcal/mol
CGCACGGAAACGTGGCG ((((((....))).))),Tm,[1],54.2 °C
same,folding enthalpy,[2],-25.9 kcal/mol
CGGTAGCGGAAACGCCCG (((..(((....)))))),Tm,[1],48.7 °C
same,folding enthalpy,[2],-23.4 kcal/mol
GCATCAGGAAACTGATGC (((((((....))))))),Tm,[1],67.1 °C
same,folding enthalpy,[2],-46.9 kcal/mol
GCGAGGTCGAAAGACCGC (((..(((....)))))),Tm,[1],54.3 °C
same,folding enthalpy,[2],-9.59 kcal/mol
GATCATGCCAATGATC ((((((....)))))),Tm,[1],58.5 °C
same,folding enthalpy,[2],-45.4 kcal/mol
GCTACCACGAAAGTGAGC (((..(((....)))))),Tm,[1],33.3 °C
same,folding enthalpy,[2],-15.3 kcal/mol
GCCAAGGGAAACCTTAGC ((.((((....)))).)),Tm,[1],33.2 °C
same,folding enthalpy,[2],-19.3 kcal/mol
GAGTGCGAAAGCATCTC ((((((....))).))),Tm,[1],52.1 °C
same,folding enthalpy,[2],-21 kcal/mol
GCGACTAATCGC ((((....)))),Tm,[1],47.2 °C
same,folding enthalpy,[2],-24.2 kcal/mol
GATCTATCGCTAGATC ((((((....)))))),Tm,[1],39.8 °C
same,folding enthalpy,[2],-15 kcal/mol
AACAAGAAATTGTT (((((....))))),Tm,[1],23.3 °C
same,folding enthalpy,[2],-7.18 kcal/mol
GCGCTCGGAAACAAGCGC (((((.(....).))))),Tm,[1],55.9 °C
same,folding enthalpy,[2],-46.7 kcal/mol
GATCACCTTAGTGATC ((((((....)))))),Tm,[1],59.3 °C
same,folding enthalpy,[2],-39.1 kcal/mol
GGAACGGGAAACTGTTCC (((((.(....).))))),Tm,[1],53 °C
same,folding enthalpy,[2],-42.4 kcal/mol
GATCCTAGCAAGGATC ((((((....)))))),Tm,[1],52.8 °C
same,folding enthalpy,[2],-33.2 kcal/mol
GTCGTCGAAAGACTGAC ((((((....))).))),Tm,[1],47.5 °C
same,folding enthalpy,[2],-19.4 kcal/mol
GCCCTCGAAAGAGGCGGC ((((((....)))..))),Tm,[1],56 °C
same,folding enthalpy,[2],-19.1 kcal/mol
GAAGGTGGAAACACCTTC (((((((....))))))),Tm,[1],64.6 °C
same,folding enthalpy,[2],-37.7 kcal/mol
GGCCCCGGAAACGGGACC ((.((((....)))).)),Tm,[1],59 °C
same,folding enthalpy,[2],-25.8 kcal/mol
GTAAACGAAAGTTTCTAC ((((((....)))..))),Tm,[1],30.2 °C
same,folding enthalpy,[2],-12.3 kcal/mol
GTCTACGAAAGTAAAGAC ((((((....)))..))),Tm,[1],37.3 °C
same,folding enthalpy,[2],-23.8 kcal/mol
GCGAGTGGAAACATTCGC ((((.((....)).)))),Tm,[1],53.2 °C
same,folding enthalpy,[2],-35 kcal/mol
GAATATGGAAACATGTTC (((.(((....))).))),Tm,[1],37.6 °C
same,folding enthalpy,[2],-32.6 kcal/mol
GCAAGGCGAAAGCCAAGC ((..(((....)))..)),Tm,[1],50.1 °C
same,folding enthalpy,[2],-13.8 kcal/mol
GCCAGAGGAAACCCTGGC (((((.(....).))))),Tm,[1],52.4 °C
same,folding enthalpy,[2],-41 kcal/mol
CGTCCGGAAACGGTCACG ((((((....)))..))),Tm,[1],35.2 °C
same,folding enthalpy,[2],-13.9 kcal/mol
GCCGTGCGAAAGCCGGGC (((..((....))..))),Tm,[1],65.3 °C
same,folding enthalpy,[2],-15.1 kcal/mol
GCCTAGCGAAAGCTCAGC ((..(((....)))..)),Tm,[1],34.7 °C
same,folding enthalpy,[2],-14.6 kcal/mol
GGAGCTCGAAAGAGATCC (((.(((....))).))),Tm,[1],64 °C
same,folding enthalpy,[2],-44 kcal/mol
GATCGGACCCCGATC ((((((...)))))),Tm,[1],54.1 °C
same,folding enthalpy,[2],-39.4 kcal/mol
GATCCTGGCAGGATC ((((((...)))))),Tm,[1],57.7 °C
same,folding enthalpy,[2],-39.7 kcal/mol
GATCTCATAAGAGATC ((((((....)))))),Tm,[1],52.3 °C
same,folding enthalpy,[2],-38.7 kcal/mol
GGAAACTCGAAAGAGTCC (((..(((....)))))),Tm,[1],33.8 °C
same,folding enthalpy,[2],-14.3 kcal/mol
GGTTCCTCGAAAGAGACC (((..(((....)))))),Tm,[1],25.8 °C
same,folding enthalpy,[2],-10.1 kcal/mol
GATCAGCTTCCTGATC ((((((....)))))),Tm,[1],49.6 °C
same,folding enthalpy,[2],-44.1 kcal/mol
GTAGGTGCGAAAGCATAC (((..(((....)))))),Tm,[1],31.1 °C
same,folding enthalpy,[2],-8.27 kcal/mol
GCGGCCGTCCGC ((((....)))),Tm,[1],58.6 °C
same,folding enthalpy,[2],-25.8 kcal/mol
GATCAGACGTCTGATC ((((((....)))))),Tm,[1],55 °C
same,folding enthalpy,[2],-60.5 kcal/mol
GCCTAGCGAAAGCTGAGC ((..(((....)))..)),Tm,[1],48.8 °C
same,folding enthalpy,[2],-10.7 kcal/mol
GCCTCCGAAAGGATAGGC ((((((....)))..))),Tm,[1],53.2 °C
same,folding enthalpy,[2],-37.1 kcal/mol
GCTTCAGGAAACTGGAGC (((.(((....))).))),Tm,[1],49.9 °C
same,folding enthalpy,[2],-38.5 kcal/mol
GGAAACGAAAGTTTTCC ((((((....))).))),Tm,[1],46.2 °C
same,folding enthalpy,[2],-20.4 kcal/mol
GGCCGGGGAAACCCGACC ((.((((....)))).)),Tm,[1],57.2 °C
same,folding enthalpy,[2],-34.5 kcal/mol
GACAGAGGAAACCCTGTC (((((.(....).))))),Tm,[1],42.5 °C
same,folding enthalpy,[2],-32.9 kcal/mol
GGACCCGAAAGGGCGTCC ((((((....)))..))),Tm,[1],49.1 °C
same,folding enthalpy,[2],-16.7 kcal/mol
GTAGTCGAAAGACAGTAC ((((((....)))..))),Tm,[1],27.2 °C
same,folding enthalpy,[2],-12.5 kcal/mol
GATCGTATACACGATC ((((((....)))))),Tm,[1],53.9 °C
same,folding enthalpy,[2],-38.4 kcal/mol
GAAAACGAAAGTTCTTTC ((((((....)))..))),Tm,[1],28.9 °C
same,folding enthalpy,[2],-15.9 kcal/mol
GGCGTTGGAAACAGCGCC ((((.((....)).)))),Tm,[1],60.9 °C
same,folding enthalpy,[2],-52.1 kcal/mol
CGGACCGGAAACGGCCCG (((.(((....))).))),Tm,[1],56.4 °C
same,folding enthalpy,[2],-39.9 kcal/mol
GCTAACGAAAGTTTAAGC ((((((....)))..))),Tm,[1],35.5 °C
same,folding enthalpy,[2],-19 kcal/mol
GATCCACCTTGGATC ((((((...)))))),Tm,[1],51.2 °C
same,folding enthalpy,[2],-31.7 kcal/mol
GATCATGAGCATGATC ((((((....)))))),Tm,[1],48 °C
same,folding enthalpy,[2],-36.8 kcal/mol
GGTGTACGAAAGTAACC (((.(((....)))))),Tm,[1],47.8 °C
same,folding enthalpy,[2],-24.5 kcal/mol
GATCTCCCCGAGATC ((((((...)))))),Tm,[1],55.3 °C
same,folding enthalpy,[2],-36.9 kcal/mol
GGTGTTGGAAACAATGCC ((..(((....)))..)),Tm,[1],41.8 °C
same,folding enthalpy,[2],-21 kcal/mol
GCCCTGCGAAAGCACTGC ((..(((....)))..)),Tm,[1],24.6 °C
same,folding enthalpy,[2],-6.98 kcal/mol
GGTGATACGAAAGTAACC (((..(((....)))))),Tm,[1],33.6 °C
same,folding enthalpy,[2],-11.7 kcal/mol
GGTGGCCGAAAGGCGACC (((.(((....))).))),Tm,[1],66.2 °C
same,folding enthalpy,[2],-30.2 kcal/mol
GCACGGCGAAAGCGGCGC ((.(.((....)).).)),Tm,[1],57 °C
same,folding enthalpy,[2],-24.1 kcal/mol
GCTGGGCGAAAGCCAAGC (((.(((....))).))),Tm,[1],66.8 °C
same,folding enthalpy,[2],-26.8 kcal/mol
GATCGTGTGGACGATC ((((((....)))))),Tm,[1],55.7 °C
same,folding enthalpy,[2],-38 kcal/mol
GGGAGGGCGAAAGCCCCC (((..(((....)))))),Tm,[1],55.3 °C
same,folding enthalpy,[2],-10.6 kcal/mol
